In one data set the test system is Huh-7. Description: Cytotoxicity against human HuH7 cells at <50 uM after 48 hrs by firefly reporter assay. The note with it: huh-7, 48 h. The format is cell-based. In short, it runs like this:
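Uninfected Huh-7 cells stably expressing firefly luciferase, seeded 5000/well and incubated overnight at 37 °C. Compound added at 1.56–50 μM, plus 100, 200 and 400 μM, then incubated as for infected cells (further 48 h after the 4 h point). Firefly luminescence read with 70 μM luciferin and 2 mM ATP. Mean of three wells as percent of DMSO control.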

The subject of a further data set is dengue virus type 2. Description: Antiviral activity against Dengue virus 2 infected in human Huh-7 cells assessed as inhibition of viral replication after 48 hrs by luciferase reporter gene assay. Type of data set: functional, organism-based. The note with it: Huh-7, 48 h. A digest of the protocol:
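Huh-7 cells seeded 5000/well, incubated overnight at 37 °C, then given compound (1.56–50 μM final, 2-fold series in DMEM with 10% FCS). Dengue 2 renilla luciferase reporter virus (MOI 10) added 4 h later. After 48 h at 37 °C, cells lysed and renilla luminescence read with coelenterazine. At least four wells per concentration, expressed relative to DMSO control. EC50 by nonlinear regression.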

The target in data set [1] is Prothrombin (Homo sapiens) (UniProt P00734). Nature of the data set: Inhibition of thrombin (unknown origin) using Boc-Val-Pro-Arg-AMC as substrate at 25 uM after 10 mins by continuous fluorimetric assay. In short, it runs like this: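 Thrombin (10 nM) preincubated 15 min with inhibitor (25 μM final) in 50 mM Tris-HCl pH 7.5, 150 mM NaCl, 0.05% Tween 20. Boc-Val-Pro-Arg-AMC then added to 50 μM (Km 16 μM). Fluorescence (ex 355 nm, em 460 nm) followed for 10 min as slope. Triplicate; percent inhibition versus no-inhibitor control.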

Another data set deals with West Nile virus. Nature of the data set: Inhibition of West Nile virus NS2B-NS3 protease expressed in Escherichia coli BL 21 (DE3) using Abz-Gly-Leu-Lys-Arg-Gly-Gly-3-(NO2)Tyr as substrate at 50 uM after 15 mins.
A further data set has as its system Dengue virus. Nature of the data set: Inhibition of Dengue virus NS2B-NS3 protease expressed in Escherichia coli BL 21 (DE3) using Abz-Nle-Lys-Arg-Arg-Ser-3-(NO2)Tyr as substrate at 50 uM after 15 mins.
A short description of data set [2]: Permeability of the compound by PAMPA. Type of data set: ADME. To be noted: read-out: permeability. A digest of the protocol: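 PAMPA with precoated trilayer lipid/oil/lipid membranes, donor wells holding 200 μM compound in PBS pH 7.4 (2% DMSO final), in triplicate. Incubated 5 h at room temperature. Donor and acceptor concentrations determined by UV plate reader or HPLC-UV against calibration curves. Pe and mass retention R calculated.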

The values below come from ChEMBL document CHEMBL2440094, “Thiazolidinone-peptide hybrids as dengue virus protease inhibitors with antiviral activity in cell culture” (J Med Chem, 2013).

With `CCCC[C@H](NC(=O)[C@H](CCCCN)NC(=O)[C@H](CCCNC(=N)N)NC(=O)/C=C1\SC(=S)N(Cc2ccc(OC)cc2)C1=O)C(N)=O`, the Activity result with Huh-7 is recorded as “Non-toxic”. Moreover, the concentration giving a half-maximal response (EC50) in the data set on dengue virus type 2 is 26 µM. Further, the figures for the inhibition (in data set [1]; in the data set with West Nile virus; in the data set with Dengue virus) were 24.7%, 15.3% and 40.9%, respectively.
As to `CCCC[C@H](NC(=O)[C@H](CCCCN)NC(=O)[C@H](CCCNC(=N)N)NC(=O)c1ccc(/C=C2\SC(=O)N(C)C2=O)cc1)C(N)=O`, in the data set with Huh-7, the Activity result is “Non-toxic”. The inhibition in data set [1] was 9.2%; in the data set on West Nile virus, 38.1%; in the data set on Dengue virus, 91.1%.
Turning to `CCCC[C@H](NC(=O)[C@H](CCCCN)NC(=O)[C@H](CCCNC(=N)N)NC(=O)c1ccc(/C=C2\SC(=O)NC2=O)cc1)C(N)=O`, the Activity result in the data set on Huh-7 is recorded as “Non-toxic”. For the same compound, the EC50 with dengue virus type 2 was greater than 50 µM. For the same compound, the inhibition was determined as 14.5% in data set [1], 27% in the data set on West Nile virus and 84.4% with Dengue virus.
With `CCCC[C@H](NC(=O)[C@H](CCCCN)NC(=O)[C@H](CCCNC(=N)N)NC(=O)c1ccc(/C=C2\SC(=S)N(c3ccc(OC)cc3)C2=O)cc1)C(N)=O`, in the data set on dengue virus type 2, the EC50 stood at 42.5 µM. Besides, the Papp in data set [2] came out at 0.59 ×10⁻⁶ cm/s. For the same compound, the inhibition amounted to 8.5% in data set [1], 42.9% in the data set on West Nile virus and 92.5% in the data set with Dengue virus.
Regarding `CCCC[C@H](NC(=O)[C@H](CCCCN)NC(=O)[C@H](CCCNC(=N)N)NC(=O)[C@H](Cc1ccccc1)N1C(=O)/C(=C/c2ccc(OC)c(OC)c2)SC1=S)C(N)=O`, the EC50 in the data set with dengue virus type 2 is greater than 50 µM. The inhibition in data set [1] was found to be 18.9%; in the data set with West Nile virus, 25%; in the data set with Dengue virus, 60.8%.
`CCCC[C@H](NC(=O)[C@H](CCCCN)NC(=O)[C@H](CCCNC(=N)N)NC(=O)c1ccc(/C=C2\SC(=S)NC2=O)cc1)C(N)=O`: the Activity result in the data set on Huh-7 is reported as “Non-toxic”. In the data set with dengue virus type 2, the EC50 is greater than 50 µM. The results for the inhibition (in data set [1]; in the data set on West Nile virus; in the data set on Dengue virus) were 13.9%, 48.7% and 87.1%, respectively.
As for `CCCC[C@@H](NC(=O)[C@@H](CCCCN)NC(=O)[C@@H](CCCNC(=N)N)NC(=O)c1ccc(/C=C2\SC(=O)N(Cc3ccccc3)C2=O)cc1)C(N)=O`, in data set [2], the Papp worked out at 0.29 ×10⁻⁶ cm/s. The inhibition is 11.1% in data set [1], 47.5% in the data set with West Nile virus and 73.9% in the data set with Dengue virus.
In the case of `CCCC[C@H](NC(=O)[C@H](CCCCN)NC(=O)[C@H](CCCNC(=N)N)NC(=O)c1ccc(/C=C2\SC(=S)N(CCO)C2=O)cc1)C(N)=O`, the EC50 with dengue virus type 2 is greater than 50 µM. The figures for the inhibition (in data set [1]; in the data set on West Nile virus; in the data set with Dengue virus) were 12.9%, 28.4% and 90.3%, respectively.
Regarding `CCCC[C@H](NC(=O)[C@H](CCCCN)NC(=O)[C@H](CCCNC(=N)N)NC(=O)c1cccc(/C=C2\SC(=O)N(C3CCCC3)C2=O)c1)C(N)=O`, in the data set with dengue virus type 2, the EC50 amounted to 53.8 µM. Also, the Papp in data set [2] worked out at 1.9 ×10⁻⁶ cm/s. The inhibition in data set [1] came out at 13%; in the data set with West Nile virus it was 52.9%; in the data set with Dengue virus, 92.4%.
For the compound `CCCC[C@H](NC(=O)[C@H](CCCCN)NC(=O)[C@H](CCCNC(=N)N)NC(=O)c1ccc(/C=C2\SC(=O)N(c3ccc(C)cc3)C2=O)cc1)C(N)=O`, the Papp in data set [2] was 0.66 ×10⁻⁶ cm/s. For the same compound, the inhibition in data set [1] amounted to 13.8%; in the data set on West Nile virus, 42.4%; in the data set on Dengue virus, 93.8%.
For `CCCC[C@H](NC(=O)[C@H](CCCCN)NC(=O)[C@H](CCCNC(=N)N)NC(=O)c1ccc(/C=C2\SC(=S)N(C)C2=O)cc1)C(N)=O`, the Activity result with Huh-7 is recorded as “Non-toxic”. The EC50 with dengue virus type 2 is greater than 50 µM. In addition, the inhibition in data set [1] was found to be 14.8%; in the data set on West Nile virus, 35%; in the data set on Dengue virus, 89%.
With `CCCC[C@H](NC(=O)[C@H](CCCCN)NC(=O)[C@H](CCCNC(=N)N)NC(=O)c1ccc(/C=C2\SC(=S)N(c3ccc(Cl)cc3)C2=O)cc1)C(N)=O`, the 50% effective concentration (EC50) in the data set on dengue virus type 2 is 35.7 µM. Further, the Papp in data set [2] came to 1.02 ×10⁻⁶ cm/s. Moreover, the values for the inhibition (in data set [1]; in the data set with West Nile virus; in the data set on Dengue virus) were 11.1%, 53.6% and 96.7%, respectively.

The term EC50 denotes the concentration at which the effect is half-maximal. A word on the inhibition: it is the relative decrease from the control value, in per cent.
